Results on one compound are retold here after paper PMC10784415 (Developmental dynamics : an official publication of the …, 2023).

The subject of this data set is Wistar rats. Nature of the data set: MicroCT analysis of dentoalveolar tissues. It is filed as in vivo, rat. To be noted: for Rats with aberrant crown and root morphology of mandibular third molars: high dose (1.0 mg/kg) from PND7, PND37. The method in brief:
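Daily oral gavage began at PND7 (vehicle, or test compound at 0.1 or 1.0 mg/kg), and formalin-fixed heads (5 per sex per group) were scanned by microCT at PND14 and PND37. PND37 thresholds were enamel 1500 and dentin/bone 650 mg HA/cm³. Alveolar bone included buccal/lingual, interdental and mesial rise regions. Read-outs were second-molar tissue volumes and densities, first-molar root lengths, and third-molar tissue thickness. Analysis was one-way ANOVA, p<0.05.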

The mark [1] stands for this setting: female rats, high dose, PND37, vs vehicle.
Setting [2] is: male rats, high dose, PND37, vs vehicle.

As for `CCN1CCN(c2ccc(Nc3cc(N(C)C(=O)Nc4c(Cl)c(OC)cc(OC)c4Cl)ncn3)cc2)CC1` [infigratinib, 3-(2,6-Dichloro-3,5-dimethoxy-phenyl)-1-{6-[4-(4-ethyl-piperazin-1-yl)-phenylamino]-pyrimidin-4-yl}-1-methyl-urea], for the setting “female rats”, the “Rats with aberrant crown and root morphology of mandibular third molars” value came to 100%. Besides, the Alveolar bone density entry (female rats, high dose, PND14, vs vehicle) is “decreased alveolar bone density”. The “Pulp density of mandibular second molars” value (female rats, high dose, PND37) is listed as “significant increase”. Besides, the “Reduction of mandibular first molar dentin volume” value (female rats, high dose, PND37, in comparison to the other groups) is 12%. Under setting [1], the “Decrease of first molar lingual root length” value is listed as 9%, the “Decrease of first molar mesial root length” value turned out to be 8%, the “Decrease of mandibular third molar dentin volume” value is reported as 40% and the “Decrease of mandibular third molar enamel volume” value turned out to be 64%. The “Decrease of root dentin volume” value under setting [1] is recorded as 21%. The “Alterations in dental tissues” value (low dose (0.1 mg/kg)) is recorded as “did not detect any alterations”. The “Rats with aberrant crown and root morphology of mandibular third molars” value (male rats) came to 80%. Further, under setting [2], the “Decrease of mandibular third molar dentin volume” value worked out at 28%, the “Decrease of mandibular third molar enamel thickness” value is 33%, the “Decrease of mandibular third molar enamel volume” value is on record as 61% and the “Decrease of root dentin volume” value amounted to 16%. Further, the “Dentin mineral density of second molars” value under setting [2] is reported as “significantly higher”.
